# Results published in ChEMBL document CHEMBL1143581, “Cationic chalcone antibiotics. Design, synthesis, and mechanism of action” (2005).
# Activity calls are given as the source filed them. The calls are words filed in the database; no cut-off is given here.
# Experiments:
# Enterococcus faecium [1] = assay: Minimum inhibitory concentration against Enterococcus faecium […]; type: functional
# Enterococcus faecium [2] = assay: Minimum inhibitory concentration against Enterococcus faecium 17501 (vancomycin-resistant clinical isolate); type: functional
# Staphylococcus aureus [3] = assay: Minimum inhibitory concentration against Staphylococcus aureus ATCC 33591 (resistant to methicillin); type: functional
# Escherichia coli = assay: Minimum inhibitory concentration against Escherichia coli ATCC 25922; type: functional
# How it was run: (§1)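 Broth microdilution per NCCLS in Mueller-Hinton medium, run in triplicate, with an added uninoculated compound dilution series in case of precipitation. MIC read as the lowest concentration preventing visible growth; reported values are the mean of three experiments.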
# Enterococcus faecium [4] = assay: Minimum inhibitory concentration against Enterococcus faecium […]; NA=not active; type: functional, organism-based; how it was run: as §1
# Enterococcus faecium [5] = assay: Minimum inhibitory concentration against Enterococcus faecium 17501 (vancomycin-resistant clinical isolate); NA=not active; type: functional, organism-based
# Staphylococcus aureus [6] = assay: Minimum inhibitory concentration against Staphylococcus aureus ATCC 33591 (resistant to methicillin); NA=not active; type: functional, organism-based
# Staphylococcus aureus [7] = assay: Effect on bacterial membrane integrity was determined by using SYTO9 green fluorescent […]; type: functional, Bacteria
# How it was run: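 Incubated 15 min at 37 °C with agitation, then resuspended to OD600 ~0.4 and stained with BacLight (SYTO-9/propidium iodide) 15 min dark. Excitation 485 nm, emission 530/630 nm; green/red ratio normalized to untreated control.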
# [8] = Percent lysis of human erythrocytes after exposed to test compound was measured as hemolysis; type: functional
Compound,MIC (Enterococcus faecium [1]),MIC (Enterococcus faecium [2]),MIC (Staphylococcus aureus [3]),MIC (Escherichia coli),MIC (Enterococcus faecium [4]),MIC (Enterococcus faecium [5]),MIC (Staphylococcus aureus [6]),Membrane integrity (Staphylococcus aureus [7]),Hemolysis [8]
CN(C)CCNc1ccc(C(=O)/C=C/c2ccc(Cl)cc2Cl)cc1,40 µM,40 µM,40 µM,,,,,,
CN(C)CCNc1cccc(C(=O)/C=C/c2cc(-c3ccccc3)cc(N3CCN(C)CC3)c2)c1,40 µM,40 µM,20 µM,75 µM,,,,,
COc1ccc(C(=O)/C=C/c2cc(-c3cccnc3)ccc2N2CCN(C)CC2)c(F)c1,75 µM,75 µM,75 µM,,,,,,
Cc1cc(C)cc(-c2ccc(OCCN(C)C)c(/C=C/C(=O)c3ccccc3NCCN(C)C)c2)c1,10 µM,10 µM,10 µM,10 µM,,,,,
CN(C)CCNc1cccc(C(=O)/C=C/c2cc(-c3ccccc3)ccc2N2CCN(C)CC2)c1,40 µM,20 µM,20 µM,20 µM,,,,,
Cc1cc(C)cc(-c2ccc(OCCN(C)C)c(/C=C/C(=O)c3cccc(NCCN(C)C)c3)c2)c1,10 µM,10 µM,5 µM,20 µM,,,,,
CN(C)CCNc1cccc(C(=O)/C=C/c2ccc(-c3ccccc3)cc2N2CCN(C)CC2)c1,40 µM,40 µM,20 µM,40 µM,,,,,
Cc1cc(C)cc(-c2ccc(OCCN(C)C)c(/C=C/C(=O)c3cccc(CN(C)C)c3)c2)c1,10 µM,10 µM,10 µM,40 µM,,,,,
Cc1cc(C)cc(-c2ccc(OCCN(C)C)c(/C=C/C(=O)c3ccc(NCCN(C)C)cc3)c2)c1,20 µM,10 µM,10 µM,20 µM,,,,,
COc1ccc(C(=O)/C=C/c2cc(-c3ccccc3OC)ccc2N2CC[N+](C)(C)CC2)c(F)c1,,,10 µM,,,,,,
COc1ccc(C(=O)/C=C/c2cc(-c3ccc(C(F)(F)F)cc3)ccc2N2CCN(C)CC2)c(F)c1,,,,,inactive,inactive,inactive,,
Cc1cc(C)cc(-c2ccc(OCCN(C)C)c(/C=C/C(=O)c3ccc(CN(C)C)cc3)c2)c1,20 µM,10 µM,5 µM,20 µM,,,,,
COc1ccc(C(=O)/C=C/c2ccccc2OCCN(C)C)c(F)c1,300 µM,300 µM,300 µM,,,,,,
COc1ccc(C(=O)/C=C/c2cc(-c3ccccc3)ccc2CN(C)C)c(F)c1,150 µM,150 µM,150 µM,,,,,,
COc1ccc(C(=O)/C=C/c2cc(-c3ccccc3OC)ccc2N2CCN(C)CC2)c(F)c1,20 µM,10 µM,10 µM,,,,,0%,80%
COc1ccc(C(=O)/C=C/c2cc(-c3ccccc3OC)ccc2N2CCN(C(C)=O)CC2)c(F)c1,,,,,inactive,inactive,inactive,,
Cc1cc(C)cc(-c2ccc(OCCN(C)C)c(/C=C/C(=O)c3ccccc3OCCN(C)C)c2)c1,10 µM,10 µM,10 µM,40 µM,,,,,
COc1ccc(C(=O)/C=C/c2cc(-c3cccc(C(F)(F)F)c3)ccc2N2CCN(C)CC2)c(F)c1,10 µM,5 µM,5 µM,,,,,,
COc1ccc(C(=O)/C=C/c2cc(C(C)(C)C)ccc2OCCN(C)C)c(F)c1,20 µM,20 µM,10 µM,,,,,,
COc1ccc(C(=O)/C=C/c2cc(-c3ccccc3OC)ccc2N2CCCN(C)CC2)c(F)c1,20 µM,10 µM,10 µM,,,,,,
C=CC(C)(C)c1cc(/C=C/C(=O)c2ccc(O)cc2)c(OC)cc1O [LICOAGROCHACONE A],75 µM,40 µM,40 µM,,,,,0%,100%
COc1ccc(C(=O)/C=C/c2cc(-c3cc(C)cc(C)c3)ccc2OCCN(C)C)c(F)c1,5 µM,5 µM,5 µM,,,,,,
Cc1cc(C)cc(-c2ccc(N(C)CCN(C)C)c(/C=C/C(=O)c3cccc(NCCN(C)C)c3)c2)c1,10 µM,10 µM,10 µM,20 µM,,,,,
CN(C)CCNc1ccc(/C=C/C(=O)c2ccc(Oc3ccccc3)cc2)cc1,10 µM,20 µM,20 µM,,,,,,
COc1ccc(C(=O)/C=C/c2cc(-c3ccccc3OC)ccc2OCCN(C)C)c(F)c1,10 µM,10 µM,10 µM,,,,,,
Cc1cc(C)cc(-c2ccc(OCCN(C)C)c(/C=C/C(=O)c3ccc(OCCN(C)C)cc3)c2)c1,20 µM,10 µM,10 µM,40 µM,,,,,
